# Test results from ChEMBL document CHEMBL3046951, “Volatile constituents from the leaves of Callicarpa japonica Thunb. and their antibacterial activities” (2004).
# Experiments:
# Format in all cases: functional
# Vibrio parahaemolyticus [1] = assay: Antimicrobial activity against Vibrio parahaemolyticus ATCC 33844 assessed as growth inhibition rate at 3.4 mg/l after 72 hr by spectrophotometry; conditions: ATCC 33844, 72 h, read-out: GI
# Method in brief: (§1)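 Vibrio parahaemolyticus ATCC 33844 grown at 37 °C in tryptic soy broth with 3% (w/v) NaCl, using an 18 h subculture of a 24 h culture. Pure compounds (>95% purity) were tested. Bioscreen C optical density was read every 24 h for 72 h against a 10% Tween 80 control.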
# Escherichia coli [2] = assay: Antimicrobial activity against Escherichia coli O157:H7 ATCC 43894 assessed as growth inhibition rate at 0.68 mg/l after 72 hr by spectrophotometry; conditions: O157:H7 ATCC 43894, 72 h, read-out: GI
# Staphylococcus aureus [3] = assay: Antimicrobial activity against Staphylococcus aureus ATCC 25923 assessed as growth inhibition rate at 6.8 mg/l after 72 hr by spectrophotometry; conditions: ATCC 25923, 72 h, read-out: GI
# Method in brief: (§2)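 Staphylococcus aureus ATCC 25923 grown at 37 °C in tryptic soy broth, using an 18 h subculture of a 24 h culture. Individual leaf-volatile compounds (>95% purity) were tested. Bioscreen C optical density was recorded every 24 h for 72 h and compared with a 10% Tween 80 control.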
# Staphylococcus aureus [4] = assay: Antimicrobial activity against Staphylococcus aureus ATCC 25923 assessed as growth inhibition rate at 0.68 mg/l after 72 hr by spectrophotometry; conditions: ATCC 25923, 72 h, read-out: GI; method in brief: as §2
# Listeria monocytogenes [5] = assay: Antimicrobial activity against Listeria monocytogenes ATCC 19111 assessed as growth inhibition rate at 0.068 mg/l after 72 hr by spectrophotometry; conditions: ATCC 19111, 72 h, read-out: GI
# Method in brief: (§3)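 L. monocytogenes was grown at 30 °C in tryptic soy broth, subcultured for 18 h, and exposed to pure volatile compounds (>95% purity). Growth was followed by Bioscreen C optical density every 24 h for 72 h against a 10% Tween 80 control.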
# Vibrio parahaemolyticus [6] = assay: Antimicrobial activity against Vibrio parahaemolyticus ATCC 33844 assessed as growth inhibition rate at 0.68 mg/l after 72 hr by spectrophotometry; conditions: ATCC 33844, 72 h, read-out: GI; method in brief: as §1
# Salmonella typhimurium [7] = assay: Antimicrobial activity against Salmonella enterica subsp. enterica serovar Typhimurium ATCC 14028 assessed as growth inhibition rate at 0.34 mg/l after 72 hr by spectrophotometry; conditions: ATCC 14028, 72 h, read-out: GI
# Method in brief: (§4)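 Salmonella Typhimurium ATCC 14028 grown in nutrient broth at 30 °C, precultured 24 h, then subcultured 1:100 for 18 h before testing. Single volatile compounds (>95% pure) were added. OD was read every 24 h over 72 h in a Bioscreen C, with 10% Tween 80 as the comparison control.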
# Escherichia coli [8] = assay: Antimicrobial activity against Escherichia coli O157:H7 ATCC 43894 assessed as growth inhibition rate at 0.34 mg/l after 72 hr by spectrophotometry; conditions: O157:H7 ATCC 43894, 72 h, read-out: GI
# Bacillus cereus [9] = assay: Antimicrobial activity against Bacillus cereus ATCC 11778 assessed as growth inhibition rate at 3.4 mg/l after 72 hr by spectrophotometry; conditions: ATCC 11778, 72 h, read-out: GI
# Method in brief: (§5)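 Pure volatile compounds (purity >95%; one at 90%) were tested against B. cereus ATCC 11778. The strain was grown at 30 °C in nutrient broth for 24 h, then subcultured for 18 h. Optical density was read in a Bioscreen C every 24 h for 72 h, with 10% Tween 80 as the control.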
# Escherichia coli [10] = assay: Antimicrobial activity against Escherichia coli O157:H7 ATCC 43894 assessed as growth inhibition rate at 0.068 mg/l after 72 hr by spectrophotometry; conditions: O157:H7 ATCC 43894, 72 h, read-out: GI
# Listeria monocytogenes [11] = assay: Antimicrobial activity against Listeria monocytogenes ATCC 19111 assessed as growth inhibition rate at 0.34 mg/l after 72 hr by spectrophotometry; conditions: ATCC 19111, 72 h, read-out: GI; method in brief: as §3
# Vibrio parahaemolyticus [12] = assay: Antimicrobial activity against Vibrio parahaemolyticus ATCC 33844 assessed as growth inhibition rate at 0.34 mg/l after 72 hr by spectrophotometry; conditions: ATCC 33844, 72 h, read-out: GI
# Bacillus cereus [13] = assay: Antimicrobial activity against Bacillus cereus ATCC 11778 assessed as growth inhibition rate at 6.8 mg/l after 72 hr by spectrophotometry; conditions: ATCC 11778, 72 h, read-out: GI; method in brief: as §5
# Listeria monocytogenes [14] = assay: Antimicrobial activity against Listeria monocytogenes ATCC 19111 assessed as growth inhibition rate at 0.68 mg/l after 72 hr by spectrophotometry; conditions: ATCC 19111, 72 h, read-out: GI; method in brief: as §3
# Salmonella typhimurium [15] = assay: Antimicrobial activity against Salmonella enterica subsp. enterica serovar Typhimurium ATCC 14028 assessed as growth inhibition rate at 6.8 mg/l after 72 hr by spectrophotometry; conditions: ATCC 14028, 72 h, read-out: GI; method in brief: as §4
# Bacillus cereus [16] = assay: Antimicrobial activity against Bacillus cereus ATCC 11778 assessed as growth inhibition rate at 0.68 mg/l after 72 hr by spectrophotometry; conditions: ATCC 11778, 72 h, read-out: GI; method in brief: as §5
# Listeria monocytogenes [17] = assay: Antimicrobial activity against Listeria monocytogenes ATCC 19111 assessed as growth inhibition rate at 6.8 mg/l after 72 hr by spectrophotometry; conditions: ATCC 19111, 72 h, read-out: GI; method in brief: as §3
# Staphylococcus aureus [18] = assay: Antimicrobial activity against Staphylococcus aureus ATCC 25923 assessed as growth inhibition rate at 3.4 mg/l after 72 hr by spectrophotometry; conditions: ATCC 25923, 72 h, read-out: GI; method in brief: as §2
# Escherichia coli [19] = assay: Antimicrobial activity against Escherichia coli O157:H7 ATCC 43894 assessed as growth inhibition rate at 0.017 mg/l after 72 hr by spectrophotometry; conditions: O157:H7 ATCC 43894, 72 h, read-out: GI
# Listeria monocytogenes [20] = assay: Antimicrobial activity against Listeria monocytogenes ATCC 19111 assessed as growth inhibition rate at 3.4 mg/l after 72 hr by spectrophotometry; conditions: ATCC 19111, 72 h, read-out: GI; method in brief: as §3
# Vibrio parahaemolyticus [21] = assay: Antimicrobial activity against Vibrio parahaemolyticus ATCC 33844 assessed as growth inhibition rate at 0.068 mg/l after 72 hr by spectrophotometry; conditions: ATCC 33844, 72 h, read-out: GI
# Salmonella typhimurium [22] = assay: Antimicrobial activity against Salmonella enterica subsp. enterica serovar Typhimurium ATCC 14028 assessed as growth inhibition rate at 0.68 mg/l after 72 hr by spectrophotometry; conditions: ATCC 14028, 72 h, read-out: GI; method in brief: as §4
# Bacillus cereus [23] = assay: Antimicrobial activity against Bacillus cereus ATCC 11778 assessed as growth inhibition rate at 0.017 mg/l after 72 hr by spectrophotometry; conditions: ATCC 11778, 72 h, read-out: GI; method in brief: as §5
# Bacillus cereus [24] = assay: Antimicrobial activity against Bacillus cereus ATCC 11778 assessed as growth inhibition rate at 0.34 mg/l after 72 hr by spectrophotometry; conditions: ATCC 11778, 72 h, read-out: GI; method in brief: as §5
# Salmonella typhimurium [25] = assay: Antimicrobial activity against Salmonella enterica subsp. enterica serovar Typhimurium ATCC 14028 assessed as growth inhibition rate at 3.4 mg/l after 72 hr by spectrophotometry; conditions: ATCC 14028, 72 h, read-out: GI; method in brief: as §4
# Salmonella typhimurium [26] = assay: Antimicrobial activity against Salmonella enterica subsp. enterica serovar Typhimurium ATCC 14028 assessed as growth inhibition rate at 0.068 mg/l after 72 hr by spectrophotometry; conditions: ATCC 14028, 72 h, read-out: GI; method in brief: as §4
# Salmonella typhimurium [27] = assay: Antimicrobial activity against Salmonella enterica subsp. enterica serovar Typhimurium ATCC 14028 assessed as growth inhibition rate at 0.017 mg/l after 72 hr by spectrophotometry; conditions: ATCC 14028, 72 h, read-out: GI; method in brief: as §4
# Escherichia coli [28] = assay: Antimicrobial activity against Escherichia coli O157:H7 ATCC 43894 assessed as growth inhibition rate at 6.8 mg/l after 72 hr by spectrophotometry; conditions: O157:H7 ATCC 43894, 72 h, read-out: GI
# Staphylococcus aureus [29] = assay: Antimicrobial activity against Staphylococcus aureus ATCC 25923 assessed as growth inhibition rate at 0.34 mg/l after 72 hr by spectrophotometry; conditions: ATCC 25923, 72 h, read-out: GI
# Vibrio parahaemolyticus [30] = assay: Antimicrobial activity against Vibrio parahaemolyticus ATCC 33844 assessed as growth inhibition rate at 6.8 mg/l after 72 hr by spectrophotometry; conditions: ATCC 33844, 72 h, read-out: GI; method in brief: as §1
# Listeria monocytogenes [31] = assay: Antimicrobial activity against Listeria monocytogenes ATCC 19111 assessed as growth inhibition rate at 0.017 mg/l after 72 hr by spectrophotometry; conditions: ATCC 19111, 72 h, read-out: GI; method in brief: as §3
# Staphylococcus aureus [32] = assay: Antimicrobial activity against Staphylococcus aureus ATCC 25923 assessed as growth inhibition rate at 0.068 mg/l after 72 hr by spectrophotometry; conditions: ATCC 25923, 72 h, read-out: GI
# Bacillus cereus [33] = assay: Antimicrobial activity against Bacillus cereus ATCC 11778 assessed as growth inhibition rate at 0.068 mg/l after 72 hr by spectrophotometry; conditions: ATCC 11778, 72 h, read-out: GI; method in brief: as §5
# Escherichia coli [34] = assay: Antimicrobial activity against Escherichia coli O157:H7 ATCC 43894 assessed as growth inhibition rate at 3.4 mg/l after 72 hr by spectrophotometry; conditions: O157:H7 ATCC 43894, 72 h, read-out: GI
# Vibrio parahaemolyticus [35] = assay: Antimicrobial activity against Vibrio parahaemolyticus ATCC 33844 assessed as growth inhibition rate at 0.017 mg/l after 72 hr by spectrophotometry; conditions: ATCC 33844, 72 h, read-out: GI
# Staphylococcus aureus [36] = assay: Antimicrobial activity against Staphylococcus aureus ATCC 25923 assessed as growth inhibition rate at 0.017 mg/l after 72 hr by spectrophotometry; conditions: ATCC 25923, 72 h, read-out: GI
smiles,measurement,setting,value
"CC/C=C/C=C/C=O [2,4-HEPTADIENAL]",inhibition of growth at 3.4 µg/mL,Vibrio parahaemolyticus [1],82.4%
same,inhibition of growth at 0.68 µg/mL,Escherichia coli [2],4.4%
same,inhibition of growth at 6.8 µg/mL,Staphylococcus aureus [3],95.5%
same,inhibition of growth at 0.68 µg/mL,Staphylococcus aureus [4],4.9%
same,inhibition of growth at 0.068 µg/mL,Listeria monocytogenes [5],0.8%
same,inhibition of growth at 0.68 µg/mL,Vibrio parahaemolyticus [6],11.4%
same,inhibition of growth at 0.34 µg/mL,Salmonella typhimurium [7],8.6%
same,inhibition of growth at 0.34 µg/mL,Escherichia coli [8],1.3%
same,inhibition of growth at 3.4 µg/mL,Bacillus cereus [9],92.9%
same,inhibition of growth at 0.068 µg/mL,Escherichia coli [10],0.5%
same,inhibition of growth at 0.34 µg/mL,Listeria monocytogenes [11],1.6%
same,inhibition of growth at 0.34 µg/mL,Vibrio parahaemolyticus [12],6.1%
same,inhibition of growth at 6.8 µg/mL,Bacillus cereus [13],100%
same,inhibition of growth at 0.68 µg/mL,Listeria monocytogenes [14],5.9%
same,inhibition of growth at 6.8 µg/mL,Salmonella typhimurium [15],88.6%
same,inhibition of growth at 0.68 µg/mL,Bacillus cereus [16],11%
same,inhibition of growth at 6.8 µg/mL,Listeria monocytogenes [17],51.6%
same,inhibition of growth at 3.4 µg/mL,Staphylococcus aureus [18],80.9%
same,inhibition of growth at 0.017 µg/mL,Escherichia coli [19],0.5%
same,inhibition of growth at 3.4 µg/mL,Listeria monocytogenes [20],34.5%
same,inhibition of growth at 0.068 µg/mL,Vibrio parahaemolyticus [21],5.8%
same,inhibition of growth at 0.68 µg/mL,Salmonella typhimurium [22],18.2%
same,inhibition of growth at 0.017 µg/mL,Bacillus cereus [23],0%
same,inhibition of growth at 0.34 µg/mL,Bacillus cereus [24],1.8%
same,inhibition of growth at 3.4 µg/mL,Salmonella typhimurium [25],57.8%
same,inhibition of growth at 0.068 µg/mL,Salmonella typhimurium [26],8.8%
same,inhibition of growth at 0.017 µg/mL,Salmonella typhimurium [27],5.8%
same,inhibition of growth at 6.8 µg/mL,Escherichia coli [28],27.5%
same,inhibition of growth at 0.34 µg/mL,Staphylococcus aureus [29],2.8%
same,inhibition of growth at 6.8 µg/mL,Vibrio parahaemolyticus [30],99%
same,inhibition of growth at 0.017 µg/mL,Listeria monocytogenes [31],0.1%
same,inhibition of growth at 0.068 µg/mL,Staphylococcus aureus [32],0%
same,inhibition of growth at 0.068 µg/mL,Bacillus cereus [33],1.1%
same,inhibition of growth at 3.4 µg/mL,Escherichia coli [34],16.6%
same,inhibition of growth at 0.017 µg/mL,Vibrio parahaemolyticus [35],5.6%
same,inhibition of growth at 0.017 µg/mL,Staphylococcus aureus [36],0%
